Legend:
[1] = target: T1, Amine oxidase [flavin-containing] A (Homo sapiens, UniProt P21397); experiment: Inhibition of human recombinant MAO-A using p-tyramine as substrate assessed as production of H2O2 incubated for 15 mins prior to substrate addition at 60 uM […] by microplate fluorescence reader analysis; details: 20 min
T1 sequence (P21397 whole entry): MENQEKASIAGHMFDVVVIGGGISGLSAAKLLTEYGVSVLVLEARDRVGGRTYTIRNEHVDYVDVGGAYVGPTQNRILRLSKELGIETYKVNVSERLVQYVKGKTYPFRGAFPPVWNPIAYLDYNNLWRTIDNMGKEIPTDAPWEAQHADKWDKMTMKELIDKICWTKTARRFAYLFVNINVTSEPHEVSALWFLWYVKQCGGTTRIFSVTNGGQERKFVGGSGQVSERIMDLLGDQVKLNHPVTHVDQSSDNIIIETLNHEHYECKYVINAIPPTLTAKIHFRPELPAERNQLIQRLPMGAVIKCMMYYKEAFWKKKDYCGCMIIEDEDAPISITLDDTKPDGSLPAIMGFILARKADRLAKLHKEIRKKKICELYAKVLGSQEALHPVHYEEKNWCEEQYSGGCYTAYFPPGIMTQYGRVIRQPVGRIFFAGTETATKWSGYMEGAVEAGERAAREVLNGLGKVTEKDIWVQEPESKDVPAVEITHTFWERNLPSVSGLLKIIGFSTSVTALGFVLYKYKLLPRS

[2] = target: T2, Amine oxidase [flavin-containing] B (Homo sapiens, UniProt P27338); experiment: Inhibition of human recombinant MAO-B using p-tyramine as substrate assessed as production of H2O2 incubated for 15 mins prior to substrate addition at 60 uM measured after 20 mins by microplate fluorescence reader analysis
T2 sequence (P27338 whole entry): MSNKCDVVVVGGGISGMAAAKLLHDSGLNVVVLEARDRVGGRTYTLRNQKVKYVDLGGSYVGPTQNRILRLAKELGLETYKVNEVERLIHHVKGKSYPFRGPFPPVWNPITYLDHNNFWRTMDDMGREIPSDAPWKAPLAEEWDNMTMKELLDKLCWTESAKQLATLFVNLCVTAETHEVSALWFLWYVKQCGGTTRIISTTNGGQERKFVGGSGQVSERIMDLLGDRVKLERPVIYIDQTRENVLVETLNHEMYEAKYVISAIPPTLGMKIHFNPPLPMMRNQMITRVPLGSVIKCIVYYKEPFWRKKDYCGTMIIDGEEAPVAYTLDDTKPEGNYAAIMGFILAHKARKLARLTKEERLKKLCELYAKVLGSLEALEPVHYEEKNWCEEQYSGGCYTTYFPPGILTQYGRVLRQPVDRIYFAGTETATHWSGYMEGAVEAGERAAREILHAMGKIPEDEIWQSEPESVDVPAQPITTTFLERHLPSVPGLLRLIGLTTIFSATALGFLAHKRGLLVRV

Homo sapiens = species on record: Homo sapiens; experiment: Selectivity index, ratio of IC50 for human recombinant MAO-B to IC50 for human recombinant MAO-A
How it was run: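 SI = IC50(MAO-B)/IC50(MAO-A), both from the same Amplex Red/p-tyramine H2O2 fluorimetric assay. Each isoform came from microsomes of baculovirus-infected insect cells: MAO-A at 1.1 µg, MAO-B at 7.5 µg, matched to equal velocity.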

[3] = target: T1, Amine oxidase [flavin-containing] A; experiment: Inhibition of human recombinant MAO-A using p-tyramine as substrate assessed as production of H2O2 incubated for 15 mins prior to substrate addition measured after 20 mins by microplate fluorescence reader analysis
[4] = target: T2, Amine oxidase [flavin-containing] B; experiment: Inhibition of human recombinant MAO-B using p-tyramine as substrate assessed as production of H2O2 incubated for 15 mins prior to substrate addition measured after 20 mins by microplate fluorescence reader analysis

Compound | inhibition (INH) [1] | INH [2] | Ratio IC50 (Homo sapiens) | IC50 [3] [µM] | IC50 [4] [µM]
COc1ccc(C2=NN(C(=O)Cn3ccnc3)C(c3cc(Cl)ccc3O)C2)cc1 (centres undefined) | Not Active | Not Active |  |  | 
Cc1ccc(C2=NN(C(=O)CN3CCOCC3)C(c3cc(Cl)ccc3O)C2)cc1 (centres undefined) |  | Not Active | 2.2 | 27 | 
CC1=NN(C(=O)CN2CCOCC2)C(c2cc(Cl)ccc2O)C1 (centres undefined) |  |  | 3.2 | 13.1 | 41.8
O=C(CN1CCCCC1)N1N=C(c2ccc(Cl)cc2)CC1c1ccccc1O (centres undefined) |  |  | 5.5 | 7.25 | 40.1
Cc1ccc(C2=NN(C(=O)Cn3ccnc3)C(c3ccccc3O)C2)cc1 (centres undefined) | Not Active |  | 0.69 |  | 41.3
O=C(Cn1ccnc1)N1N=C(c2ccccc2)CC1c1ccccc1O (centres undefined) | Not Active |  | 1 |  | 59.4
C#CCN(C)[C@H](C)Cc1ccccc1 [SELEGILINE] | Not Active |  |  |  | 
CC1=NN(C(=O)CN2CCNCC2)C(c2cc(Br)cc(Br)c2O)C1 (centres undefined) |  | Not Active | 30 | 2 | 
O=C(CN1CCCCC1)N1N=C(c2ccccc2)CC1c1ccccc1O (centres undefined) |  |  | 5.3 | 9.51 | 50.6
O=C(CN1CCOCC1)N1N=C(c2ccc(Cl)cc2)CC1c1ccccc1O (centres undefined) |  |  | 1.5 | 21.2 | 31.5
Cc1ccc(C2=NN(C(=O)CN3CCOCC3)C(c3ccccc3O)C2)cc1 (centres undefined) |  | Not Active | 3 | 20 | 
CC1=NN(C(=O)CN2CCC(O)CC2)C(c2cc(Br)cc(Br)c2O)C1 (centres undefined) |  | Not Active | 4.8 | 12.4 | 
Cc1ccc(C2=NN(C(=O)CN3CCCCC3)C(c3ccccc3O)C2)cc1 (centres undefined) |  |  | 4 | 11.3 | 45.6
O=C(CN1CCOCC1)N1N=C(c2ccccc2)CC1c1ccccc1O (centres undefined) |  | Not Active | 2.6 | 23.2 | 
COc1ccc(C2=NN(C(=O)CN3CCOCC3)C(c3cc(Cl)ccc3O)C2)cc1 (centres undefined) |  |  | 3.1 | 18.3 | 56.5
O=C(CN1CCNCC1)N1N=C(c2ccc(F)cc2)CC1c1cc(Cl)ccc1O (centres undefined) |  |  | 24.5 | 2.4 | 58.9
CC1=NN(C(=O)CN2CCC(=O)CC2)C(c2cc(Br)cc(Br)c2O)C1 (centres undefined) |  |  | 7 | 8.38 | 58.9
COc1ccc(C2=NN(C(=O)Cn3ccnc3)C(c3ccccc3O)C2)cc1 (centres undefined) | Not Active | Not Active |  |  | 
Cc1ccc(C2=NN(C(=O)Cn3ccnc3)C(c3cc(Cl)ccc3O)C2)cc1 (centres undefined) | Not Active |  | 0.27 |  | 16.1

Compound | inhibition (INH) [1] | INH [2] | Ratio IC50 (Homo sapiens) | IC50 [3] [µM] | IC50 [4] [µM]
CC1=NN(C(=O)CN2CCCCC2)C(c2cc(Cl)ccc2O)C1 (centres undefined) |  |  | 5.3 | 10.5 | 55.9
O=C(CN1CCOCC1)N1N=C(c2ccc(F)cc2)CC1c1ccccc1O (centres undefined) |  | Not Active | 3.6 | 16.9 | 
CC1=NN(C(=O)Cn2ccnc2)C(c2cc(Cl)ccc2O)C1 (centres undefined) |  | Not Active | 2 | 30.3 | 
Cc1ccc(C2=NN(C(=O)CN3CCCCC3)C(c3cc(Cl)ccc3O)C2)cc1 (centres undefined) |  |  | 3.9 | 14.4 | 56.2
CC1=NN(C(=O)CN2CCC(CO)CC2)C(c2cc(Br)cc(Br)c2O)C1 (centres undefined) |  |  | 1.2 | 25.7 | 30.1
O=C(CN1CCCCC1)N1N=C(c2ccc(Cl)cc2)CC1c1cc(Cl)ccc1O (centres undefined) |  |  | 7.3 | 6.01 | 44.1
O=C(CN1CCOCC1)N1N=C(c2ccc(F)cc2)CC1c1cc(Cl)ccc1O (centres undefined) |  |  | 1.2 | 24.3 | 30.2
O=C(CBr)N1N=C(c2ccc(F)cc2)CC1c1ccccc1O (centres undefined) |  |  | 8.8 | 6 | 52.9
COc1ccc(C2=NN(C(=O)CN3CCOCC3)C(c3ccccc3O)C2)cc1 (centres undefined) |  | Not Active | 2.5 | 24.5 | 
O=C(CN1CCCCC1)N1N=C(c2ccc(F)cc2)CC1c1cc(Cl)ccc1O (centres undefined) |  | Not Active | 16.1 | 3.72 | 
COc1ccc(C2=NN(C(=O)CN3CCCCC3)C(c3ccccc3O)C2)cc1 (centres undefined) |  |  | 4.7 | 12.7 | 59.4
CC1=NN(C(=O)CN2CCCCC2)C(c2cc(Br)cc(Br)c2O)C1 (centres undefined) |  |  | 6.4 | 7.8 | 49.9
O=C(CN1CCCCC1)N1N=C(c2ccc(F)cc2)CC1c1ccccc1O (centres undefined) |  |  | 5.9 | 8.02 | 47.4
O=C(Cn1ccnc1)N1N=C(c2ccc(F)cc2)CC1c1ccccc1O (centres undefined) |  | Not Active | 2.3 | 26.3 | 
COc1ccc(C2=NN(C(=O)CN3CCCCC3)C(c3cc(Cl)ccc3O)C2)cc1 (centres undefined) |  | Not Active | 6.2 | 9.65 | 
CC1=NN(C(=O)CN2CCN(CCO)CC2)C(c2cc(Br)cc(Br)c2O)C1 (centres undefined) |  |  | 3.4 | 12.3 | 42.3
O=C(Cn1ccnc1)N1N=C(c2ccc(F)cc2)CC1c1cc(Cl)ccc1O (centres undefined) | Not Active | Not Active |  |  | 
Cc1ccc(C2=NN(C(=O)CBr)C(c3cc(Cl)ccc3O)C2)cc1 (centres undefined) |  | Not Active | 11.5 | 5.22 | 
O=C(CN1CCOCC1)N1N=C(c2ccc(Cl)cc2)CC1c1cc(Cl)ccc1O (centres undefined) |  |  | 1.8 | 31.2 | 55.1

Reference: ChEMBL document CHEMBL3393005, “Design and synthesis of novel 2-pyrazoline-1-ethanone derivatives as selective MAO inhibitors” (Bioorg Med Chem, 2015)
